# Screens as filed in PubChem BioAssay.
# The list is not random: actives were taken first. Their share in the collection is about 3.2%.
# HIV Rev-RRE inh = inhibitors of HIV-1 Rev-RRE RNA interaction | Rev peptide-RRE RNA binding, FRET | inhibition, % at 8 µM | 0.79% of 97,000 active;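 active means inhibition above the screen-wide mean plus 3 SD, cut at about 35% in these data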;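 further: 0% = median DMSO wells and 100% = median Neomycin B control wells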
# Target sequence (P05866 whole entry, looked up): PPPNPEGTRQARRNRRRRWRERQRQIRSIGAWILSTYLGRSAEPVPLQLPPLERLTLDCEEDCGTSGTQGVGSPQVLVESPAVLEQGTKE
#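 Probe or stimulus: fluorescein-Rev peptide as binding partner; assay system: Cy5-tagged RRE RNA duplex with fluorescein-tagged Rev peptide; timing: 5 min compound–RNA preincubation, then 15 min with peptide, 25 °C; medium: HEPES pH 7.5 buffer with KCl, MgCl2, NaCl and EDTA; signal: fluorescein-to-Cy5 FRET, 480 nm excitation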
# FAK blocker = inhibitors of human focal adhesion kinase. biochemical FAK kinase activity assay. inhibition, %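 (tested at 7 µM)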. Q05397. 0.84% of 97,000 active; in the data active means inhibition above about 19%;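 further: 0% = DMSO and 100% = reference compound high control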
# EphB4 ephrin blk = EphB4-ephrin-B2 interaction antagonism | P54760 | EphB4 LBD / TNYL-RAW-Alexa532 peptide, fluorescence polarization | inhibition, % at 7 µM | 0.15% of 97,000 active;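 active means inhibition above the screen-wide mean inhibition plus 3 SD, cut at about 15% in these data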;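 further: 0% = DMSO wells and 100% = excess unlabeled TNYL-RAW peptide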
# PLK1 PBD inh = blocks phosphopeptide binding to human Plk1 polo box domain. P53350. Plk1 PBD phosphopeptide binding, fluorescence polarization. inhibition, %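 (tested at about 20 µM)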. 0.13% of 97,000 active; in the data active means inhibition above about 34%, passing the limit was not always enough
# hDAT+cocaine = modulates human dopamine transporter uptake under cocaine | Q01959 | LLC-PK1 hDAT cells, [14C]-dopamine uptake with cocaine IC80; actives deviate in either direction | B-score at 10 µM | 1.3% of 110,000 active | AID 449768;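 active means Z score or B-score, a plate-position-corrected score, falls beyond the plate's 99.7% confidence bounds, in either direction; inactive means both scores lie inside the 99.7% bounds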;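 further: scored against the spread of the other compound wells on the same plate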
# PLK1 inh = inhibitors of human PLK1 kinase; 0.53% of 97,000 active; recombinant PLK1 kinase, TR-FRET peptide phosphorylation; inhibition, % at 10 µM; AID 619; P53350;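 active means inhibition of 50% or more in the single-concentration screen; inactive means inhibition below 50%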;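 further: 0% = DMSO max control and 100% = H-89 dihydrochloride min control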
# * = called active by the depositor; nt = no result shown; [ ] = remark or other dose.
SMILES,HIV Rev-RRE inh,FAK blocker,EphB4 ephrin blk,PLK1 PBD inh,hDAT+cocaine,PLK1 inh
COc1cc(C(CC(=O)N2CCCC2)c2c(OC)cc(OC)c3c(-c4ccccc4)cc(=O)oc23)cc(OC)c1OC (stereo unspecified),nt,nt,nt,nt,2.7*,nt
NC(=O)C1=C[C@@H](c2csc3ccccc23)C[C@@H](OCCCCO)O1,nt,nt,nt,nt,0.0027,nt
COc1ccc(-c2cc(=O)c3ccccc3s2)cc1,12,17,10,-15,-0.041,-4
C=C(C)C(=O)OC1(C(F)(F)F)Oc2cc(C)ccc2NC1=O (stereo unspecified),5,-1,6,-24,0.031,-10
CCCc1nnc(NC(=O)CCCC(=O)O)s1,0,-6,-6,25,-1.3,-2
CCOC(=O)c1cnc(SC2CC(=O)N(c3ccccc3)C2=O)nc1N (stereo unspecified),2,-1,-7,-10,-1.2,-10
Cc1cc(=O)n2nc(-c3ccccc3)sc2n1,5,-4,-6,0,-2.7*,-5
COc1cc(SC)ccc1C(=O)Nc1ccc2c(c1)OCCO2,10,3,-9,19,3.4*,10
O=C(O)C1C2C=CC(C2)C1C(=O)Nc1ccc(C(=O)N2CCCCC2)c(Cl)c1 (stereo unspecified),-3,-2,0,15,0.19,-11
CCn1cc(C(=O)NC2CCC(C)CC2)c(=O)c2cc(S(=O)(=O)N3CCCCC3)ccc21 (stereo unspecified),9,1,-5,-29,2.2*,-14
CC(C)(C)[C@H]1C=C(C(=O)NC2CC2)O[C@@H](OCCCCO)C1,nt,nt,nt,nt,-0.15,nt
O=C(c1cc(-c2ccccc2)nc2ccccc12)N1N=C(C(F)F)CC1(O)C(F)F (stereo unspecified),-20,0,0,22,2.9*,-10
CCOC(=O)c1ccc(NC(=O)Nc2c(C)nn(C)c2C)cc1,1,0,-3,-9,0.59,0
O=C(O)CCCNc1cc(N2CCC3(CC2)OCCO3)c2noc3c2c1C(=O)c1ccccc1-3,122*[fluorescence artefact?],1,2,7,nt,36
CC1CCCCC1NS(=O)(=O)c1ccc(S(=O)(=O)N2CCCC2)cc1 (stereo unspecified),12,1,1,-18,-5*,-9
O=C(C1CCCCC1)N1CCCC(c2nc3c(nnn3Cc3ccccc3)c(=O)[nH]2)C1 (stereo unspecified),-1,-8,-7,24,2.4*,-13
CC12CN3CC(C)(CN(C1)C3c1ccc(Cl)cc1Cl)C2O (stereo unspecified),1,-5,-2,11,-0.014,-5
CCOC(=O)/C(C#N)=C/C1=C(N2CCCC2)CC(C)(CC)OC1 (stereo unspecified),4,-2,-1,5,-0.97,-36
COc1ccc(C2C3=C(CCCC3=O)Nc3nc(-c4cc(OC)c(OC)c(OC)c4)nn32)cc1OC (stereo unspecified),10,3,-1,-33,4*,-7
CCOC(=O)c1oc2cccc(O)c2c1CN(Cc1ccccc1)C(C)=O,12,9,19*,7,-1.6,-1
NS(=O)(=O)c1ccc(C(=O)O)cc1,nt,nt,nt,nt,-0.53,nt
C=CCn1c(CSCc2ccc(C)cc2)nnc1SCC(=O)NCc1ccccc1,2,1,-2,-16,2.1*,-12
CC#CCN1C(=O)N[C@@H](c2ccccc2)C(C(=O)OC)=C1C,nt,nt,nt,nt,0.13,nt
Cc1ccc(CO/N=C\Cc2snc(Sc3ncc(C(F)(F)F)cc3Cl)c2C#N)cc1,60*,0,1,-12,-0.61,-4
Nc1c(S(=O)(=O)c2ccccc2)c2nc3ccccc3nc2n1Cc1ccco1,43*,-4,-6,-20,1.5,-2
SMILES,HIV Rev-RRE inh,FAK blocker,EphB4 ephrin blk,PLK1 PBD inh,hDAT+cocaine,PLK1 inh
O=C(/C=C/c1ccccc1)NC(NC(=S)Nc1cccc(Cl)c1)C(Cl)(Cl)Cl (stereo unspecified),13,6,8,23,-7.3*,-13
COc1ccc(-c2csc(NC(CO)c3nc4ccccc4n3CCOCCO)n2)cc1 (stereo unspecified),nt,nt,nt,nt,1.9,nt
CCOc1ccc2[nH]c(=O)c(C(c3nnnn3Cc3ccco3)N3CCC(C)CC3)cc2c1 (stereo unspecified),8,-2,2,9,1.1,-13
Cc1ccc(CN2CCNC(=O)C2CC(=O)O)cc1 (stereo unspecified),4,-4,-4,-15,-0.22,61*
CCCc1nnc(NC(=O)CNc2ccc(F)cc2)s1,8,12,16*,-18,1.3,14
Cc1ccccc1C(=O)Nc1cccc(NC(=O)Cn2cnc3c(=O)n(C)c(=O)n(C)c32)c1,0,2,-1,3,1.4,0
COc1cc(/C=C2\SC(c3ccc(C)cc3)=NC2=O)cc(OC)c1O,50*[fluorescence artefact?],4,-2,-21,-0.9,-13
Cc1ccc(-c2cc3nc(C)cc(NCc4ccco4)n3n2)cc1,10,8,5,2,-3.9*,-3
CCOC(=O)CC1=C(C(=O)OCC)C(c2ccc(C)o2)C(C#N)=C(N)O1 (stereo unspecified),16,2,9,-8,-0.87,3
Cc1cc(-c2ccccc2)n2ncc(C#N)c2n1,4,1,1,24,-0.8,54*
CC(=O)c1c(C(C)=O)c(C)n(-c2nc(-c3ccc(C)c(C)c3)c(C)s2)c1C,1,0,-5,-14,-0.18,-7
C=CCn1cc(C(=O)NCc2ccco2)c(=O)c2cc(S(=O)(=O)N3CCCCCC3)ccc21,4,6,6,8,3.3*,-9
COc1ccc(C(=O)N/N=C2/SCC(=O)N2Cc2ccc3c(c2)OCO3)cc1OC,3,4,16*,-6,0.41,-3
O=C(NCc1ccco1)C1CC(c2cc(C(F)(F)F)cc(C(F)(F)F)c2)=NO1 (stereo unspecified),nt,nt,nt,nt,-0.44,nt
CCCN1Cc2cccc(C(=O)Nc3ccc(C)cc3)c2C1=O,19,5,1,-11,-8*,-2
Cc1c(C(=O)NCCCN2CCOCC2)sc2ncnc(N3CCN(c4ccccc4)CC3)c12,nt,nt,nt,nt,0.82,nt
Cn1c(SCc2c(Cl)cccc2Cl)nc(C(F)(F)F)cc1=O,13,5,3,-15,1.7,-9
CC(=O)c1c(O)c(C)c(-c2ccccc2)n(-c2ccccc2)c1=O,-1,1,-3,-8,-0.0085,-4
Nc1nnc(-c2cc3ccccc3oc2=O)s1,7,-4,-1,6,0.56,-8
CCOc1cc(/C=C(\C#N)c2[nH]nc(N)c2C#N)ccc1O,22,7,4,-5,-0.83,69*
CC(C)c1nnc(NC(=O)c2cccs2)s1,8,-8,2,-12,0.24,67*
Cc1ccc(C2C(C(=O)c3ccco3)=C(O)C(=O)N2c2nnc(C)s2)cc1 (stereo unspecified),48*,1,-1,-28,-0.35,-10
CCOC(=O)C1=C(CSc2nc(-c3ccccc3)ccc2C#N)OC(N)=C(C#N)C1c1cccnc1 (stereo unspecified),37*,0,5,-31,-0.99,-10
CN(CC(=O)Nc1ccccc1C(=O)N1CCCC1)S(=O)(=O)c1ccc(Cl)cc1,3,2,5,4,-0.38,-9
